ChEMBL document CHEMBL2086351, “Α-aryl-N-alkyl nitrones, as potential agents for stroke treatment: synthesis, theoretical calculations, antioxidant, anti-inflammatory, neuroprotective, and brain-blood barrier permeability properties” (J Med Chem, 2012)
Activity calls are given as the source filed them. The calls are words filed in the database; no cut-off is given here.

Assays:
[1] = Antioxidant activity assessed as inhibition of AAPH-induced lipid peroxidation at 0.1 mM by UV spectrophotometric analysis; type: functional
[2] = Antioxidant activity against AAPH-induced lipid peroxidation assessed as induction time of inhibition at 0.1 mM; type: functional
[3] = Antioxidant activity assessed as Fe3+/ascorbic acid-induced hydroxyl radical scavenging activity at 0.1 mM after 30 mins; type: functional
Outline: (§1)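 Tested in vitro at 0.1 mM. The hydroxyl radical line measures competition with DMSO for hydroxyl radicals. Superoxide was generated at pH 7.4 and read as nitroblue tetrazolium reduction to formazan at 560 nm. LOX inhibition was measured by UV absorbance enzyme assay with plant lipoxygenase.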

[4] = Antioxidant activity assessed as superoxide anion radical scavenging activity at 0.1 mM after 10 mins by tetrazolium dye assay; type: functional; outline: as §1
[5] = biological target: Lipoxygenase (Glycine max) (UniProt Q39829); test: Inhibition of soybean lipoxygenase assessed as conversion of sodium linoleate to 13-hydroperoxylinoleic acid at 0.1 mM by competitive inhibition assay; outline: as §1
[6] = Induction of NO release in phosphate buffer at pH 7.4 at 0.1 mM by Griess assay in presence of L-cysteine; type: physicochemical; settings: pH 7.4, 100 µM
Outline: (§2)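 Compounds at 100 μM final were dissolved in phosphate buffer pH 7.4 containing L-cysteine. Released NO was measured. Where indicated, 1 mM cysteine and a nitrate reductase/NADPH system were used. Sodium nitroprusside served as reference.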

[7] = Induction of NO release in phosphate buffer at pH 7.4 assessed as nitrite level at 0.1 mM by nitrate reductase/NADPH based Griess assay in presence of L-cysteine; type: physicochemical; settings: pH 7.4, 100 µM; outline: as §2
[8] = Neuroprotective activity in Sprague-Dawley rat primary cortical neurons assessed as reversal of oxygen-glucose deprivation-induced neuronal damage at 1 uM by treated 4 hrs after OGD challenge measured after 24 hrs by LDH release assay relative to control; type: functional, Cerebral cortex neuron
Outline: (§3)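 Primary cortical neurons, cultured 6–8 days, underwent 4 h oxygen–glucose deprivation followed by 24 h reperfusion. Compounds (1–250 μM) were added at reperfusion. Necrotic death was read as LDH release, normalized to untreated reperfusion cells as 100%. Four independent experiments; mean ± SEM; one-way ANOVA with Holm–Sidak post test.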

[9] = Permeability of the compound at pH 7.4 by PAMPA; type: ADME; settings: read-out: permeability
Outline: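 PAMPA-BBB method of Di et al. (passive blood–brain barrier permeation). Effective permeability is reported as Pe in 10−6 cm s−1.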

[10] = tested on: Mus musculus; test: Neuroprotective activity in NMRI mouse assessed as protection against tert-butyl hydroperoxide-mediated lethality at 150 mg/kg, ip administered 30 mins before t-BHP challenge measured after 1 to 24 hrs; type: functional; settings: route intraperitoneal
[11] = tested on: Rattus norvegicus; test: Antiinflammatory activity in Fisher 344 rat assessed as inhibition of carrageenan-induced paw edema at 0.01 mmol/kg, ip measured 3.5 hrs after carrageenan challenge; type: functional; settings: Fisher 344, ip
Outline: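 Percent inhibition of carrageenan-induced rat paw oedema relative to untreated controls. Compounds given at 0.01 mmol/kg. Six animals per group in two independent experiments (n = 6 × 2), reported as mean ± SD. Significance versus controls by Student's t test.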

[12] = tested on: Radical scavenging activity; test: Antioxidant activity assessed as DPPH radical scavenging activity at 15 uM after 2 hrs by spectrophotometric analysis; type: functional
[13] = Neuroprotective activity in Sprague-Dawley rat primary cortical neurons assessed as reversal of oxygen-glucose deprivation-induced neuronal damage treated 4 hrs after OGD challenge measured after 24 hrs MTT assay; type: functional, cell-based; settings: Cerebral cortex neuron
Outline: (§4)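 Primary cerebral cortex neurons, cultured 6–8 days, underwent 4 h oxygen–glucose deprivation. Compounds (0.1 μM–10 mM range) were added at the start of a 24 h reperfusion. Viability was read by MTT with untreated control as 100%. Neuroprotection = % recovery from the reperfusion-only value (0%) to control (100%). Three to five independent experiments; mean ± SEM.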

[14] = Neuroprotective activity in Sprague-Dawley rat primary cortical neurons assessed as reversal of oxygen-glucose deprivation-induced neuronal damage at 100 uM by treated 4 hrs after OGD challenge measured after 24 hrs MTT assay relative to control; type: functional, cell-based; settings: Cerebral cortex neuron; outline: as §4
[15] = Neuroprotective activity in Sprague-Dawley rat primary cortical neurons assessed as reversal of oxygen-glucose deprivation-induced neuronal damage at 10 uM by treated 4 hrs after OGD challenge measured after 24 hrs MTT assay relative to control; type: functional, cell-based; settings: Cerebral cortex neuron; outline: as §4
[16] = Neuroprotective activity in Sprague-Dawley rat primary cortical neurons assessed as reversal of oxygen-glucose deprivation-induced neuronal damage at 10 uM by treated 4 hrs after OGD challenge measured after 24 hrs by LDH release assay relative to control; type: functional, Cerebral cortex neuron; outline: as §3
[17] = tested on: Radical scavenging activity; test: Antioxidant activity assessed as DPPH radical scavenging activity at 0.5 mM after 2 hrs by spectrophotometric analysis; type: functional
Outline: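 DPPH radical test, measuring initial absorbance and absorbance after reaction spectrophotometrically.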

[18] = Neuroprotective activity in Sprague-Dawley rat primary cortical neurons assessed as reversal of oxygen-glucose deprivation-induced neuronal damage at 250 uM by treated 4 hrs after OGD challenge measured after 24 hrs by LDH release assay relative to control; type: functional, Cerebral cortex neuron; outline: as §3
[19] = Neuroprotective activity in Sprague-Dawley rat primary cortical neurons assessed as reversal of oxygen-glucose deprivation-induced neuronal damage at 100 uM by treated 4 hrs after OGD challenge measured after 24 hrs by LDH release assay relative to control; type: functional, Cerebral cortex neuron; outline: as §3
[20] = Neuroprotective activity in Sprague-Dawley rat primary cortical neurons assessed as reversal of oxygen-glucose deprivation-induced neuronal damage at 5 mM by treated 4 hrs after OGD challenge measured after 24 hrs MTT assay relative to control; type: functional, cell-based; settings: Cerebral cortex neuron; outline: as §4

| Structure (SMILES) | inhibition [1] | TIME [2] | Activity [3] | Activity [4] | inhibition [5] | Activity [6] | Activity [7] | Activity [10] | also measured |
| --- | --- | --- | --- | --- | --- | --- | --- | --- | --- |
| CC(C)(C)/[N+]([O-])=C/c1cccnc1Cl | 37% | 0.497 h | 30% | 5% | 59% | 2% | 4% |  |  |
| COc1ccc2c(c1)cc(/C=[N+](\[O-])C(C)(C)C)n2C | 80% | 0.73 h | 79.5% | 5% | 31% | 3% | 5% |  |  |
| O=[N+]([O-])OCCOc1ccc(/C=[N+](\[O-])Cc2ccccc2)cc1 | 64% | 0.767 h | 100% |  | 21% |  |  | 22% | Activity [8]: 47.48%; Papp [9]: 16.8 ×10⁻⁶ cm/s |
| COc1cc(/C=[N+](\[O-])Cc2ccccc2)c(Br)cc1O | 87% | 0.697 h | 78% | 3% | 24% | 5% | 6% |  |  |
| COc1ccc2c(c1)c(CC(=O)O)c(C)n2C(=O)c1ccc(Cl)cc1 [INDOMETHACIN] |  |  |  |  |  |  |  |  | inhibition in vivo at 10 µmol/kg [11]: 47% |
| COc1cc(/C=C/C(=O)CC(=O)/C=C/c2ccc(O)c(OC)c2)ccc1O |  |  |  |  |  |  |  |  | Activity [12]: 35% |
| C/[N+]([O-])=C/c1ccccc1 | 5% | 0.0167 h | 77% | 8% | 22% |  |  |  | inhibition in vivo at 10 µmol/kg [11]: 26.5%; Activity [13]: inactive |
| O=c1c(O)c(-c2ccc(O)c(O)c2)oc2cc(O)cc(O)c12 |  |  |  |  |  |  |  |  | Activity [12]: 94.2% |
| O=[N+]([O-])OCCCOc1ccc(/C=[N+](\[O-])Cc2ccccc2)cc1 | 81% | 0.61 h | 98% |  | 30% |  |  | 31% | Activity [14]: 83%; Activity [15]: 77.6%; Activity [16]: 45.37%; Papp [9]: 22 ×10⁻⁶ cm/s |
| COc1cc(Br)c(/C=[N+](\[O-])C(C)(C)C)cc1OC | 47% | 0.00867 h | 90% | 15% |  | 1% | 2% |  |  |
| CC(C)(C)/[N+]([O-])=C/c1ccc(OCCO[N+](=O)[O-])cc1 |  | 0 h | 98% | 19% | 19% |  |  | 18% | Activity [17]: 0.6%; Activity [18]: 79.21% |
| [O-]/[N+](=C\c1ccccc1)Cc1ccccc1 | 74% | 0.42 h | 97% | 24% |  |  |  |  |  |
| COc1cc(Br)c(/C=[N+](\[O-])Cc2ccccc2)cc1O | 89% | 1.41 h |  | 6% |  | 2% | 2% |  | Activity [13]: inactive |
| CC(C)(C)/[N+]([O-])=C/c1ccc(Br)o1 |  | 0 h | 95% |  | 39% |  |  | 37% | Activity [17]: 0%; Activity [18]: 96.26% |
| COc1cc(/C=[N+](\[O-])Cc2ccccc2)ccc1O | 90% | 1.47 h | 52% |  |  | 9% | 10% |  | Activity [13]: inactive |
| Cc1ccc2nc(Cl)c(/C=[N+](\[O-])Cc3ccccc3)cc2c1 | 37% | 1.3 h | 95% | 23% | inactive |  |  | 72% | Activity [17]: 42.3%; Activity [14]: 105%; Activity [15]: 75.7%; Activity [16]: 63.01%; Activity [19]: 66.82% |

| Structure (SMILES) | inhibition [1] | TIME [2] | Activity [3] | Activity [4] | inhibition [5] | Activity [6] | Activity [7] | Activity [10] | also measured |
| --- | --- | --- | --- | --- | --- | --- | --- | --- | --- |
| CC(C)(C)/[N+]([O-])=C/c1ccc(OCCCO[N+](=O)[O-])cc1 | 49% | 0.783 h | 54% | 2% | 57% |  |  | 30% | Activity [17]: 0.4%; Activity [19]: 55.57% |
| CC(C)(C)/[N+]([O-])=C/c1cccnc1Br | 40% | 0.133 h | 93% | 10% | 88% | 4% | 5.5% |  | inhibition in vivo at 10 µmol/kg [11]: 23.2% |
| Cc1ccc2nc(Cl)c(/C=[N+](\[O-])C(C)(C)C)cc2c1 | 85% | 0.945 h | 100% | 12% | inactive |  |  | 70% | Activity [17]: 1.7%; Activity [8]: 70.17%; Activity [16]: 62.22%; Papp [9]: 15 ×10⁻⁶ cm/s |
| [O-]/[N+](=C\c1ccc(Br)o1)Cc1ccccc1 |  | 0 h |  |  | 17% |  |  | 42% | Activity [17]: 8.6%; Activity [8]: 61.87%; Activity [16]: 114.17% |
| CC(C)(C)c1cc(/C=[N+](\[O-])C(C)(C)C)cc(C(C)(C)C)c1O | 9% | 0.29 h |  |  | inactive |  |  | 80% | Activity [17]: 78.6% |
| O=C(O)/C=C/c1ccc(O)c(O)c1 |  |  |  | 15% |  |  |  |  |  |
| Cc1c(C)c2c(c(C)c1O)CCC(C)(C(=O)O)O2 (stereo not given) | 63% | 1.03 h | 73% |  |  |  |  |  |  |
| CC(Cc1ccc(O)c(O)c1)C(C)Cc1ccc(O)c(O)c1 (stereo not given) |  |  |  |  | 40% |  |  |  |  |
| CC(C)(C)/[N+]([O-])=C/c1ccccc1 | inactive | 0 h | 90% | 15% | 83% | 2% | 4.5% |  | Activity [20]: -13.4%; Activity [13]: inactive; Activity [18]: 73.2%; Activity [19]: 67.82% |
| COc1cc(/C=[N+](/C)[O-])ccc1O | 90% | 0.3 h |  | 11% | 59% | 7% | 8% |  | Activity [13]: inactive |
| CC(C)(C)c1cc(/C=[N+](\[O-])Cc2ccccc2)cc(C(C)(C)C)c1O | 61% | 1.38 h | 77% | 8% | inactive |  |  | 82% | Activity [17]: 81.9%; Activity [18]: 56.95%; Activity [19]: 53.8% |
| C[N+](C)(C)CCOP(=O)(O)OP(=O)([O-])OC[C@H]1O[C@@H](n2ccc(N)nc2=O)[C@H](O)[C@@H]1O [CITICOLINE] |  |  |  |  |  |  |  |  | Activity [14]: 53.2%; Activity [15]: 87.4%; Activity [18]: 84.64%; Activity [19]: 61.26% |
| COc1cc(Br)c(/C=[N+](\[O-])C(C)(C)C)cc1O | 67% | 0.12 h | 72% | 11% |  | 2% | 3% |  |  |
| CC(C)(C)/[N+]([O-])=C/c1c[nH]c2ccccc12 | 57% | 0.36 h | 59% | 15% | 42% | 3% | 4.5% |  |  |
| COc1cc(Br)c(/C=[N+](\[O-])Cc2ccccc2)cc1OC | inactive | 0.895 h |  | 16% | 21% | 1% | 1% |  |  |
